Reference: ChEMBL document CHEMBL3112391, “Ethoxysanguinarine Induces Inhibitory Effects and Downregulates CIP2A in Lung Cancer Cells” (ACS Med Chem Lett, 2014)
Active and inactive are the calls of the source. The calls are words filed in the database; no cut-off is given here.

Tests used:
[1] = biological target: Protein CIP2A (Homo sapiens) (UniProt Q8TCG1); assay: Inhibition of CIP2A in human NCI-H1975 cells assessed as downregulation of p-AKT protein expression at 1 to 2.5 uM after 24 hrs by Western blot analysis; format: cell-based
Summary of the method: (§1)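 H1975 or A549 cells incubated 24 h across a concentration series; whole-cell lysates immunoblotted for CIP2A, c-Myc, pAKT and total AKT.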

A549 [2] = assay: Induction of apoptosis in human A549 cells at 2.5 to 10 uM after 24 hrs by annexin V/propidium iodide staining-based flow cytometric analysis; format: functional, cell-based
Summary of the method: (§2)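 H1975 or A549 cells treated 24 h at various concentrations; apoptosis scored by annexin V/propidium iodide staining and flow cytometry.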

[3] = Cytotoxicity against human 95-D cells assessed as growth inhibition after 48 hrs by MTT assay; format: functional, cell-based
Summary of the method: (§3)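 Lung cancer cell lines (adenocarcinoma, squamous and large cell lines) exposed to 0.5−10 μM for 48 h; viability read by MTT; IC50 taken from the dose–response.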

A549 [4] = assay: Induction of apoptosis in human A549 cells assessed as decrease in pro-caspase-8 protein expression at 1 to 10 uM after 24 hrs by Western blot analysis; format: functional, cell-based
Summary of the method: (§4)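 H1975 or A549 cells treated 24 h at various concentrations; lysates immunoblotted for apoptosis markers (PARP, caspases).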

A549 [5] = assay: Cytotoxicity against human A549 cells assessed as growth inhibition after 48 hrs by MTT assay; format: functional, cell-based; conditions: A549, 48 h; summary of the method: as §3
[6] = biological target: Protein CIP2A (Homo sapiens) (UniProt Q8TCG1); assay: Inhibition of CIP2A in human NCI-H1975 cells assessed as downregulation of c-Myc protein expression at 1 to 2.5 uM after 24 hrs by Western blot analysis; format: cell-based; summary of the method: as §1
NCI-H1975 [7] = assay: Induction of apoptosis in human NCI-H1975 cells assessed as PARP cleavage at 1 to 2.5 uM after 24 hrs by Western blot analysis; format: functional, cell-based; summary of the method: as §4
[8] = Cytotoxicity against human L78 cells assessed as growth inhibition after 48 hrs by MTT assay; format: functional, cell-based; conditions: L78, 48 h; summary of the method: as §3
[9] = biological target: Protein CIP2A (Homo sapiens) (UniProt Q8TCG1); assay: Inhibition of CIP2A in human A549 cells assessed as induction of PP2A activity at 5 uM after 4 to 8 hrs by Western blot analysis; format: cell-based
Summary of the method: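 A549 cells exposed to 5 μM over a time course, lysed, and PP2A activity measured in the lysates.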

NCI-H1975 [10] = assay: Induction of apoptosis in human NCI-H1975 cells assessed as decrease in pro-caspase-9 protein expression at 1 to 2.5 uM after 24 hrs by Western blot analysis; format: functional, cell-based; summary of the method: as §4
A549 [11] = assay: Cytotoxicity against human A549 cells assessed as growth inhibition at 5 uM after 24 hrs by MTT assay in presence of PP2A inhibitor okadaic acid; format: functional, cell-based
Summary of the method: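 A549 cells pretreated 2 h with okadaic acid (25 nM), then 5 μM test agent for 24 h; viability by MTT.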

A549 [12] = assay: Induction of apoptosis in human A549 cells assessed as decrease in pro-caspase-9 protein expression at 1 to 10 uM after 24 hrs by Western blot analysis; format: functional, cell-based; summary of the method: as §4
[13] = Cytotoxicity against human GLC82 cells assessed as growth inhibition after 48 hrs by MTT assay; format: functional, cell-based; conditions: GLC82, 48 h; summary of the method: as §3
[14] = biological target: Protein CIP2A (Homo sapiens) (UniProt Q8TCG1); assay: Inhibition of CIP2A in human A549 cells assessed as potentiation of cisplatin-induced PARP cleavage at 3.5 uM after 24 hrs by Western blot analysis; format: cell-based
Summary of the method: (§5)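 Cells cultured 24 h with test agent and/or cisplatin; lysates immunoblotted for PARP cleavage.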

NCI-H460 = assay: Cytotoxicity against human NCI-H460 cells assessed as growth inhibition after 48 hrs by MTT assay; format: functional, cell-based; conditions: NCI-H460, 48 h; summary of the method: as §3
NCI-H1975 [15] = assay: Induction of apoptosis in human NCI-H1975 cells assessed as decrease in pro-caspase-8 protein expression at 1 to 2.5 uM after 24 hrs by Western blot analysis; format: functional, cell-based; summary of the method: as §4
NCI-H1975 [16] = assay: Cytotoxicity against human NCI-H1975 cells assessed as growth inhibition at 1.5 uM after 24 hrs by MTT assay in presence of pan-caspase inhibitor z-VAD.fmk; format: functional, cell-based
Summary of the method: (§6)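 Cells pretreated 1 h with z-VAD-fmk (20 μM), then exposed for 24 h (H1975 at 1.5 μM, A549 at 5 μM); viability by MTT.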

NCI-H1975 [17] = assay: Induction of apoptosis in human NCI-H1975 cells at 0.5 to 2.5 uM after 24 hrs by annexin V/propidium iodide staining-based flow cytometric analysis; format: functional, cell-based; summary of the method: as §2
A549 [18] = assay: Cytotoxicity against human A549 cells assessed as growth inhibition at 5 uM after 24 hrs by MTT assay in presence of pan-caspase inhibitor z-VAD.fmk; format: functional, cell-based; summary of the method: as §6
[19] = Cytotoxicity against human SPC-A1 cells assessed as growth inhibition after 48 hrs by MTT assay; format: functional, cell-based; conditions: SPCA1, 48 h; summary of the method: as §3
[20] = biological target: Protein CIP2A (Homo sapiens) (UniProt Q8TCG1); assay: Inhibition of CIP2A in human A549 cells assessed as downregulation of c-Myc protein expression at 1 to 10 uM after 24 hrs by Western blot analysis; format: cell-based; summary of the method: as §1
[21] = biological target: Protein CIP2A (Homo sapiens) (UniProt Q8TCG1); assay: Induction of FLAG-tagged CIP2A (unknown origin) proteolysis transfected in human A549 cells after 4 to 12 hrs; format: cell-based
Summary of the method: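 A549 cells transfected 24 h with Flag-CIP2A, then treated over a time course; whole-cell lysates probed with anti-Flag.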

[22] = biological target: Protein CIP2A (Homo sapiens) (UniProt Q8TCG1); assay: Inhibition of CIP2A in human A549 cells assessed as potentiation of cisplatin-induced cell growth inhibition at 3.5 uM after 24 hrs by MTT assay; format: cell-based
Summary of the method: (§7)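 Cells treated 24 h with test agent, cisplatin or both (H1975: 1 μM with 10 μM cisplatin; A549: 3.5 μM with 20 μM cisplatin); viability by MTT.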

NCI-H1975 [23] = assay: Downregulation of CIP2A protein expression in human NCI-H1975 cells at 1 to 2 uM after 24 hrs by Western blot analysis; format: functional, cell-based; summary of the method: as §1
A549 [24] = assay: Induction of apoptosis in human A549 cells assessed as PARP cleavage at 1 to 10 uM after 24 hrs by Western blot analysis; format: functional, cell-based; summary of the method: as §4
[25] = biological target: Protein CIP2A (Homo sapiens) (UniProt Q8TCG1); assay: Induction of CIP2A proteolysis in human A549 cells at 5 uM after 4 hrs in presence of protein synthesis inhibitor cycloheximide; format: cell-based
Summary of the method: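 A549 cells given 100 μg/mL cycloheximide with or without 5 μM test agent over a time course; whole-cell lysates probed for CIP2A.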

A549 [26] = assay: Downregulation of CIP2A mRNA expression in human A549 cells at 1 to 10 uM after 24 hrs by RT-PCR analysis; format: functional, cell-based
Summary of the method: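 CIP2A transcript measured by real-time quantitative RT-PCR after 24 h treatment.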

NCI-H1975 [27] = assay: Induction of apoptosis in human NCI-H1975 cells assessed as PARP cleavage at 1.5 uM after 24 hrs by Western blot analysis in presence of pan-caspase inhibitor z-VAD.fmk; format: functional, cell-based
Summary of the method: (§8)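 Cells pretreated 1 h with z-VAD-fmk (20 μM), then exposed for 24 h (H1975 at 1.5 μM, A549 at 5 μM); lysates immunoblotted for PARP and its cleavage fragment.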

A549 [28] = assay: Induction of apoptosis in human A549 cells assessed as PARP cleavage at 5 uM after 24 hrs by Western blot analysis in presence of pan-caspase inhibitor z-VAD.fmk; format: functional, cell-based; summary of the method: as §8
A549 [29] = assay: Downregulation of CIP2A protein expression in human A549 cells at 3.5 to 10 uM after 24 hrs by Western blot analysis; format: functional, cell-based; summary of the method: as §1
A549 [30] = assay: Downregulation of CIP2A protein expression in human A549 cells at 5 uM by Western blot analysis; format: functional, cell-based; conditions: TDE = time-dependent effect
Summary of the method: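 A549 cells treated with 5 μM over a time course; lysates immunoblotted for CIP2A.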

[31] = biological target: Protein CIP2A (Homo sapiens) (UniProt Q8TCG1); assay: Inhibition of CIP2A in human A549 cells assessed as downregulation of p-AKT protein expression at 1 to 10 uM after 24 hrs by Western blot analysis; format: cell-based; summary of the method: as §1
[32] = biological target: Protein CIP2A (Homo sapiens) (UniProt Q8TCG1); assay: Inhibition of CIP2A in human NCI-H1975 cells assessed as potentiation of cisplatin-induced cell growth inhibition at 1 uM after 24 hrs by MTT assay; format: cell-based; summary of the method: as §7
[33] = biological target: Protein CIP2A (Homo sapiens) (UniProt Q8TCG1); assay: Inhibition of CIP2A in human NCI-H1975 cells assessed as potentiation of cisplatin-induced PARP cleavage at 1 uM after 24 hrs by Western blot analysis; format: cell-based; summary of the method: as §5
NCI-H1975 [34] = assay: Cytotoxicity against human NCI-H1975 cells assessed as growth inhibition after 48 hrs by MTT assay; format: functional, cell-based; conditions: NCI-H1975, 48 h; summary of the method: as §3
A549 [35] = assay: Downregulation of CIP2A protein expression in human A549 cells after 24 hrs by Western blot analysis; format: functional, cell-based
Summary of the method: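 A549 cells were incubated with ESG at a series of concentrations, including 3.5 and 10 μM, for 24 h. Cell lysates were immunoblotted for CIP2A.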

A549 [36] = assay: Downregulation of CIP2A mRNA expression in human A549 cells after 24 hrs by RT-PCR analysis; format: functional, cell-based
Summary of the method: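 Cells exposed to ESG for 24 h. CIP2A transcript level was measured by real-time quantitative RT-PCR.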

NCI-H1975 [37] = assay: Downregulation of CIP2A protein expression in human NCI-H1975 cells after 24 hrs by Western blot analysis; format: functional, cell-based
Summary of the method: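 H1975 cells were incubated with ESG at a series of concentrations, including 1 and 2 μM, for 24 h. Cell lysates were Western blotted with anti-CIP2A antibody.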

## CCOC1c2c(ccc3c2OCO3)-c2ccc3cc4c(cc3c2N1C)OCO4 (stereo not given)
[1]
  inhibition: Active
A549 [2]
  Activity: Active
[3]
  IC50: 2000 nM
A549 [4]
  Activity: Active
A549 [5]
  IC50: 2740 nM
[6]
  inhibition: Active
NCI-H1975 [7]
  Activity: Active
[8]
  IC50: 1000 nM
[9]
  inhibition: Active
NCI-H1975 [10]
  Activity: Active
A549 [11]
  growth inhibition (GI): inactive
A549 [12]
  Activity: Active
[13]
  IC50: 1300 nM
[14]
  inhibition: Active
NCI-H460
  IC50: 1560 nM
NCI-H1975 [15]
  Activity: Active
NCI-H1975 [16]
  growth inhibition (GI): inactive
NCI-H1975 [17]
  Activity: Active
A549 [18]
  growth inhibition (GI): inactive
[19]
  IC50: 1100 nM
[20]
  inhibition: Active
[21]
  Activity: Active
[22]
  inhibition: Active
NCI-H1975 [23]
  Activity: Active
A549 [24]
  Activity: Active
[25]
  Activity: Active
A549 [26]
  Activity: Active
NCI-H1975 [27]
  Activity: inactive
A549 [28]
  Activity: inactive
A549 [29]
  Activity: Active
A549 [30]
  Activity: tde
[31]
  inhibition: Active
[32]
  inhibition: Active
[33]
  inhibition: Active
NCI-H1975 [34]
  IC50: 1290 nM

## C=C1C(=O)[C@]23[C@H](O)[C@H]1CC[C@H]2[C@@]12CO[C@@]3(O)C[C@@H]1C(C)(C)CC[C@@H]2OC(C)=O [RABDOCOETSIN B]
A549 [5]
  IC50: 14200 nM
A549 [35]
  Activity: Active
A549 [36]
  Activity: Active
NCI-H1975 [37]
  Activity: Active
NCI-H1975 [34]
  IC50: 10300 nM
